Hits are enriched below; roughly 5.9% of the tested compounds scored in any of these assays.
MT1-MMP txn act – activates MT1-MMP transcription; HT1080 MT1-MMP promoter luciferase reporter, luminescence, overnight; active compounds read high; activation factor at 10 µM; 86,000 compounds, 0.16% hits;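 active = activation factor of at least 2 for MT1-MMP transcription at 10 µM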
H69AR inhibit – blocks growth of human H69AR lung tumor cells; H69AR lung tumor viability, ATP luminescence, 72 h; active compounds read low; viability, % at 10 µM; 85,000 compounds, 6% hits; AID 598;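 active = viability at or below 40%; inactive = viability above 40%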;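 also: multidrug resistant small cell line overexpressing MRP-1 efflux transporter; 100% = mean luminescence of untreated control wells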
Fibroblast inh – blocks proliferation of human lung fibroblasts; viability, % at 10 µM; LL 47 human lung fibroblast viability, ATP luminescence; active compounds read low; 85,000 compounds, 1.1% hits;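 active = viability at or below 50% in the single dose screen; inactive = viability above 50%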;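 also: compound exposure lasted 72 h before the ATP readout; 100% = median luminescence of untreated cell-only wells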
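Material: Human LL 47 lung fibroblast cells | Input: 1,150 cells/well | Buffer or medium: IMEM plus 15% FBS | Compound dosing: 0.1% DMSO in all compound wells | Times: Overnight cell rest, 72 h compound treatment at 37 °C | Signal: CellTiter-Glo luminescence measuring cellular ATP | Measure: % viability versus median cells-only luminescence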
HUVEC prolif 384 – human endothelial cell proliferation inhibition. HUVEC proliferation, CellTiter-Glo luminescence, 72 h; active compounds read low. viability, % at 10 µM (by protocol). 86,000 compounds, 1.1% hits;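 active = viability at or below 30%; inactive = viability above 30%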;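 also: 100% = median luminescence of DMSO-only cell control wells on each plate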
Jurkat tox 60K – cytotoxic compounds reducing Jurkat cell viability | Jurkat E6.1 viability, ATP luminescence, 48 h | inhibition, % at 4 µM | 56,000 compounds, 1.2% hits | AID 463;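 active = inhibition above the mean inhibition of all tested compounds plus 3 SD, cut at about 28% in these data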
Pyk2 oligo antag – blocks oligomerization of human Pyk2 in cells; z-score (the deposit names both 25 µM and 10 µM); Q14289; 99,000 compounds, 0.83% hits; Q293 cells, Pyk2 FERM NanoBiT luminescence; active compounds read low;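 active = Z-score of -3 or lower, scaled per plate to the spread of control and sample wells; inactive = z-score above -3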;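 also: negative z-score means lost luminescence so less FERM oligomerization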
Target sequence (Q14289 whole entry, looked up): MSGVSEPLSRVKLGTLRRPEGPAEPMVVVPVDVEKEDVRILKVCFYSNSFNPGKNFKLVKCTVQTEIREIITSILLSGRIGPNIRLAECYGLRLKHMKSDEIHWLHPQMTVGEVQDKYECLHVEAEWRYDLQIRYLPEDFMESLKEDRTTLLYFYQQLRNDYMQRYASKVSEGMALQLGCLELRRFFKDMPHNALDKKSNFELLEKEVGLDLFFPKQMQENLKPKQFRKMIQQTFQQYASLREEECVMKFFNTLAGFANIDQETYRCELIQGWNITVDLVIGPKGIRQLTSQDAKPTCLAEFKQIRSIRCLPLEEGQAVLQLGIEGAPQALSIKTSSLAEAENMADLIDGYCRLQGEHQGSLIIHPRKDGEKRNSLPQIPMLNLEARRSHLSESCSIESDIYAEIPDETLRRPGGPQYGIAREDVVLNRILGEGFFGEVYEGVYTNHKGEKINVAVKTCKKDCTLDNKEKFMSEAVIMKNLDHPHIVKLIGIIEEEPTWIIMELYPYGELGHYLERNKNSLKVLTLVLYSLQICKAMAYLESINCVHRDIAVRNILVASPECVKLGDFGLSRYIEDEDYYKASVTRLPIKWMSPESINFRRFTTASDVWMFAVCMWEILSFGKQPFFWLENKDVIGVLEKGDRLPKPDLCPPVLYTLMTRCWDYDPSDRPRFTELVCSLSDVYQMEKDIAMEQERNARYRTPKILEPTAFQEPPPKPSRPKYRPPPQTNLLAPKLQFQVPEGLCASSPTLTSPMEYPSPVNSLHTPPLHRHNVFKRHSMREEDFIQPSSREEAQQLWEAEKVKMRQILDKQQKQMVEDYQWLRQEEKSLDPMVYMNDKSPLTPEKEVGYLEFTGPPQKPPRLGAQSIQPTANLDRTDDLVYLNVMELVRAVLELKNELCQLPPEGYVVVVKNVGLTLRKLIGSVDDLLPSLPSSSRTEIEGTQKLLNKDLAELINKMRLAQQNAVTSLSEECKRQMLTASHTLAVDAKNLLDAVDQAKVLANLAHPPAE
Starred values were filed as active, the others as inactive; . = no result shown.

SMILES | MT1-MMP txn act | H69AR inhibit | Fibroblast inh | HUVEC prolif 384 | Jurkat tox 60K | Pyk2 oligo antag
COc1ccccc1Oc1nc2c(c(=O)n(Cc3ccccc3F)c(=O)n2C)n1C | 1 | 40* | 94 | 91 | -4 | -1.6
COc1ccccc1CNc1nc2ccccc2n1CCN1CCCCC1 | 1.4 | 36* | 85 | 78 | 11 | -0.62
CCOC(=O)c1ccc(NC(=O)N2CC(C)OC(C)C2)cc1 (centres undefined) | 2* | 78 | 97 | 92 | -4 | -0.64
COc1ccccc1/C=C/C(=O)c1cc(Br)ccc1OC(=O)c1ccco1 | . | . | . | . | . | -2.9
N#C/C(=C\c1ccc(-c2cccc(Cl)c2)o1)C(=O)Nc1cccc2cccnc12 | 1.3 | 15* | 97 | 80 | . | -1
O=c1c2cc(Cl)ccc2nc2ccc(N3CCCC3)nn12 | 1.3 | . | . | . | 17 | .
COC(=O)Nc1sc2c(c1C(=O)NCc1ccco1)CCCC2 | 1 | 78 | 93 | 83 | 4 | 0.42
CC(=O)Nc1ccc(S(=O)(=O)Nc2cccc(-c3nc4ccccc4o3)c2)cc1 | 1.2 | 77 | 96 | 86 | . | -0.68
CCC1=C2CC[C@H]3C(=O)N(CC(=O)OC)C(=O)[C@H]3[C@H]2[C@@]2(Cc3ccccc3)C(=NCCc3c[nH]c4ccccc34)OC(=O)N2C1=O | 1.2 | . | . | . | . | .
O=c1cc(Nc2ccc3c(c2)OCCO3)[nH]c(=O)n1C1CCCCC1 | 1.2 | 18* | 64 | 57 | 59* | -2.9
O=C(NCc1ccccc1)c1noc2c1CCCC2 | 1.1 | 62 | 90 | 91 | 56* | 0.09
Cc1nonc1NCn1nnc2ccccc21 | 1.1 | 100 | 103 | 101 | . | -0.41
Clc1ccc(CCNc2ncnc3nc[nH]c23)cc1 | 1.2 | . | . | . | 35* | .
O=S(=O)(CCSc1nc2ccccc2s1)c1nc2ccccc2s1 | 1.2 | 1.5* | 35* | 14* | . | -2.1
COc1cc(C(=O)N2CCN(C(=O)c3ccco3)CC2)cc(OC)c1OC | . | 87 | 86 | 83 | . | 0.24
COc1ccc(-n2nnnc2SCC(=O)c2ccc(O)c(O)c2)cc1 | 1.1 | 26* | 89 | 61 | 24 | -0.52
Cc1occc1-c1nnc(SCC(=O)N(C)CCC#N)n1N | . | 103 | 96 | 99 | . | -1.1
Cc1noc(C)c1CSc1nc2ccccc2nc1NS(=O)(=O)c1ccc(Cl)cc1 | 0.9 | 57 | 99 | 66 | 76* | -0.92
COC(CN(C(=O)CCl)C(C(=O)NC1CCCCC1)c1ccc(C)cc1)OC (centres undefined) | . | . | . | . | . | 0.61
CC(=O)Nc1ccc(S(=O)(=O)N2CCCc3ccccc32)cc1 | 1.1 | 13* | 70 | 48 | 82* | -0.74
CCOC(=O)Nc1oc2ccccc2c(=O)c1C | 1.2 | 95 | 93 | 86 | . | 2.1
Cc1cc(C)n(-c2nc3c(c(=O)[nH]c(=O)n3C)n2Cc2ccccc2)n1 | 0.9 | 101 | 97 | 96 | -4 | -0.1
Cn1nc([N+](=O)[O-])nc1Oc1ccccc1 | 1.2 | 97 | 98 | 88 | . | 0.5
CCOc1ccc(Br)cc1C1NC(=O)c2c(sc3c2CCN(C)C3)N1 (centres undefined) | 1.2 | 39* | 88 | 78 | 4 | .
O=C(Nc1ccc(-c2nc3ccccc3o2)cc1)C1CCCO1 (centres undefined) | 0.2 | 88 | 105 | 86 | 9 | -1.2
SMILES | MT1-MMP txn act | H69AR inhibit | Fibroblast inh | HUVEC prolif 384 | Jurkat tox 60K | Pyk2 oligo antag
CCCn1c(=O)c2ccccc2n2c(SCCOc3ccccc3)nnc12 | 1.2 | 100 | 96 | 91 | -10 | 0.59
Cn1cccc1-c1nc2ccc(NC(=O)c3ccc([N+](=O)[O-])cc3)cc2[nH]1 | 1.2 | 33* | 92 | 90 | . | -1.8
CCn1c(SCC(=O)Nc2ccccc2C)nnc1-c1ccccc1O | . | 86 | 91 | 109 | 2 | 0.79
O=[N+]([O-])c1ccc(C(=Nc2cccc3ccccc23)N2CCOCC2)cc1 | . | . | . | . | . | -3.5*
CCOC(=O)c1nnn(-c2ccccc2)c1C | 1.2 | 93 | 99 | 106 | . | 0.07
COc1ccc(CCn2c(-c3ccco3)nc3oc4ccccc4c(=O)c3c2=O)cc1 | 1.3 | . | 101 | 74 | 2 | .
CCC(O)CNc1nc(-n2nc(C)cc2C)nc2sc3c(c12)CCCC3 (centres undefined) | 1 | 8.4* | 80 | 104 | -4 | .
CC1CCN(S(=O)(=O)c2ccc3c(c2)c(=O)c(C(=O)N2CCCCC2)cn3C)CC1 | 1 | 98 | 95 | 98 | 0 | -0.53
CCCOC(=O)c1ccc(OCC(O)Cn2c(C)nc3ccccc32)cc1 (centres undefined) | 1.1 | 84 | 100 | 95 | 20 | .
COc1cccc(-n2sc3c(c2=S)-c2cc(OC)ccc2NC3(C)C)c1 | . | . | . | . | . | -0.92
O=C(c1cc(-c2cccnc2)nc2ccc(Br)cc12)N1CCN(c2ncccn2)CC1 | 1 | 5.3* | 80 | 51 | -3 | -0.81
O=C1CCCN1CCC1CCN(C2CC(=O)N(c3ccc(Cl)cc3)C2=O)CC1 (centres undefined) | 1.1 | 100 | 104 | 103 | -5 | 1.5
N=C1C(c2nc3ccccc3[nH]2)=C(O)CN1c1ccc(CC(=O)O)cc1 | 0.9 | 79 | 103 | 89 | . | 0.8
O=c1c2ccccc2sn1-c1cc(S(=O)(=O)N2CCOCC2)ccc1N1CCCC1 | 1.2 | 1.0* | 55 | 73 | . | 0.2
Cc1ccc(C(=O)c2ccc(O)cc2)cc1C | 1.4 | . | . | . | 0 | -0.02
CN(C)c1nc(-c2ccccn2)nnc1-c1ccccc1 | . | 53 | 13* | 11* | . | 0.38
O=c1[nH]c2ccccc2n1CCCSc1cnc2ccccc2n1 | 1 | 38* | 95 | 79 | -3 | -0.79
Cc1cccc(-n2ncc3c(NCc4ccccn4)ncnc32)c1 | 1.3 | 89 | 114 | 101 | -2 | 0.66
COc1ccc(-n2c(Cc3cccn3C)nnc2SCC(=O)Nc2ccc(C(C)=O)cc2)cc1 | 1 | 90 | 100 | 87 | -7 | .
CCC(Sc1nc2cc3c(cc2c(=O)n1Cc1ccco1)OCO3)C(=O)NCCOC (centres undefined) | 1.2 | 88 | 97 | 109 | . | 0.02
COc1ccc(Cl)cc1NC(=O)C1CCCO1 (centres undefined) | 1.1 | 112 | 88 | 96 | 11 | -0.34
CCOc1cc(/C=N/NC(=O)Cn2nc([N+](=O)[O-])cc2C)cc(Br)c1OCc1ccccc1F | 0.9 | 8.3* | 51 | 30* | . | 0.44

Screens from PubChem BioAssay.
